Screening data as filed in PubChem BioAssay.
An excerpt weighted towards active compounds, which were near 1.6% of everything screened.
14-3-3 Bad PPI: inhibitors of 14-3-3 zeta/Bad binding, primary screen, biochemical, TR-FRET, bovine 14-3-3 zeta. inhibition, % at 21.7 µM. 0.71% of 220,000 active. TR-FRET 14-3-3zeta/Dy647-pBad peptide displacement, 1 h. AID 781, 2007. 14-3-3 protein zeta/delta (Bos taurus), P63103;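 active means inhibition above about 70%, limit read from the data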
p97 inhibitor: inhibitors of human p97 ATPase, primary screen, biochemical; Transitional endoplasmic reticulum ATPase (Homo sapiens), P55072; recombinant p97 ATPase, Kinase-Glo ATP luminescence, 3 h; inhibition, % at 8 µM; 0.42% of 220,000 active; AID 1481, 2009; in the data active means inhibition above about 15%
p47phox inh: p47phox/p22phox peptide binding inhibitors, primary screen, biochemical, uHTS, NADPH oxidase regulatory subunit | Neutrophil cytosol factor 1 (Homo sapiens), P14598 | inhibition, % at 24.7 µM | fluorescence polarization, 2 h | AID 1274, 2008 | 0.53% of 220,000 active
Tb MetRS inh: T. brucei MetRS inhibitors, primary screen, biochemical, luminescence; methionyl-tRNA synthetase (Trypanosoma brucei brucei); purified T. brucei MetRS, ATP depletion, Kinase-Glo luminescence; inhibition, % at 11.9 µM; 0.4% of 360,000 active;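 active means inhibition above a per-plate cutoff of the control wells' mean inhibition plus 3 SD, cut at about 5.5% in these data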
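Dosing: 11.9 µM compound single dose, 0.9% DMSO; Assay system: purified T. brucei MetRS enzyme; Measured by: Kinase-Glo luciferase luminescence reporting remaining unconsumed ATP; Schedule: 15 min plus 2 h at 25 °C.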
eIF4E 4G PPI: eIF4E–eIF4G protein interaction inhibitors, primary screen, biochemical, uHTS, TR-FRET, eIF4GI fragment; 0.37% of 220,000 active; inhibition, % at 21.7 µM; TR-FRET eIF4E-eIF4GI(517-606) binding, 2 h; Eukaryotic translation initiation factor 4E (Mus musculus) + Eukaryotic translation …; AID 782, 2007
SUMO HTRF inh: inhibitors of in vitro SUMOylation cascade, primary screen, biochemical, HTRF, uHTS. 0.36% of 290,000 active. SUMO-conjugating enzyme UBC9 (Homo sapiens), P63279. inhibition, % at 35 µM. HTRF SUMOylation assay, SAE1/SAE2 + UBC9; in the data active means inhibition above about 50%, passing the limit was not always enough
Hits are given with their value; n = inactive; x = no result given; [ ] = dose if it differs, or a comment.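 How the source made its calls, unless noted: active means inhibition above about 30% (limit read from the data); inactive means the rest.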

SMILES | 14-3-3 Bad PPI | p97 inhibitor | p47phox inh | Tb MetRS inh | eIF4E 4G PPI | SUMO HTRF inh
COc1ccccc1CNC(=O)c1c(N)n(CCCN2CCOCC2)c2nc3ccccc3nc12 | n | n | n | n | n | 52
C[C@H]1CN([C@@H](C)CO)C(=O)CCCn2cc(nn2)CO[C@@H]1CN(C)C(=O)Nc1ccccc1C(F)(F)F | x | x | x | n | x | x
CCOc1cccc2cc(-c3nnc(NCc4ccc5c(c4)OCO5)s3)c(=O)oc12 | 83[fluorescence artefact?] | n | 67 | n | n | n
N#Cc1ccc(N/N=C/c2cn(-c3ccccc3)nc2-c2ccccc2)c([N+](=O)[O-])c1 | n | n | 51.1 | n | n | n
Cc1ccc2[nH]cc(C(=O)CN3CCN(C)CC3)c2c1 | n | n | n | n | n | n
COc1ccc(CN2CCN(C(=O)CC(C)C)CC2)cc1OC | 74 | n | n | n | n | n
Cc1cc(=O)oc2cc(OCC(=O)N3CCN(C(=O)C4COc5ccccc5O4)CC3)c(Cl)cc12 (centres undefined) | x | x | x | n | x | n
CC(C)Oc1ccc(C(=O)N2CCCc3ccccc32)cc1 | n | n | n | n | n | n
CC(=O)NC(c1ccccc1)c1nc(-c2ccc(Cl)cc2)cs1 (centres undefined) | x | x | x | n | x | x
CC1CCc2c(sc3ncn(Cc4ccc(C(=O)O)cc4)c(=O)c23)C1 (centres undefined) | n | 15 | n | n | n | n
COCCn1nnnc1C(c1ccc(Cl)cc1)N1CCSCC1 (centres undefined) | 74.5 | n | n | n | n | n
Cc1ccc(Oc2c(C(N)=O)cc([N+](=O)[O-])cc2[N+](=O)[O-])cc1 | n | n | n | n | 40.4[fluorescence artefact?] | n
COc1ccc(-n2c(N)c(C(=O)NCc3ccco3)c3nc4ccccc4nc32)cc1 | n | n | n | n | n | n
Cc1cccc(C)c1-n1nnnc1C1c2ccccc2C(=O)N1C1CC1 (centres undefined) | x | x | x | n | x | x
COc1ccc2sc(N3C(=O)CC(Cc4cccc(C)c4)C3=O)nc2c1 (centres undefined) | 88 | n | n | n | n | n
Cc1cccc(C)c1NC(=O)C(c1ccnc2ccccc12)N1CCN(CCN(C)C)CC1 (centres undefined) | x | x | x | n | x | x
Cc1nc2ccccc2c2oc(C(=O)N3CCC(C)CC3)cc12 | x | x | x | n | x | n
COc1cccc(/C=N/Nc2nc3ccccc3[nH]2)c1OC | n | n | n | n | n | n
CC(=O)N1c2c(cc(Br)cc2S(=O)(=O)N2CCN(c3ccccn3)CC2)CC1C (centres undefined) | 87.8 | n | n | n | n | n
CCN(CC)CCOc1cc2c(nn1)Oc1ccccc1N2C | 83 | n | n | n | n | n
CCCCCC(=O)NC(NC(=S)NC1CCS(=O)(=O)C1)C(Cl)(Cl)Cl (centres undefined) | n | n | n | n | 40 | n
C(=NN=Cc1c[nH]c2ccccc12)c1c[nH]c2ccccc12 | x | x | x | n | x | x
O=C1C(=C(c2ccccc2)N2CCOCC2)Cc2ccccc21 | x | x | x | n | x | x
O=C(Nc1ccccc1O)c1cc2cc(Br)ccc2oc1=O | x | x | x | n | x | n
Cc1cccc(C(=O)N=c2sccn2C)c1[N+](=O)[O-] | x | x | x | n | x | n
SMILES | 14-3-3 Bad PPI | p97 inhibitor | p47phox inh | Tb MetRS inh | eIF4E 4G PPI | SUMO HTRF inh
O=C1CCCC2=C1C1(CCCC1)N=C(Nc1nc3cc(-c4ccccc4)ccc3o1)N2 | x | x | x | n | x | x
O=C(NC1CCCCC1)C(C1CC1)n1c(=O)c(-c2cc3ccccc3[nH]2)nc2ccccc21 (centres undefined) | x | x | x | n | x | x
COc1ccccc1C(=O)NCCNc1ccc([N+](=O)[O-])cc1Cl | x | x | x | n | x | n
COc1cc(-c2[nH]ncc2CN(C)Cc2nonc2C)cc(OC)c1OC | n | n | n | n | n | n
O=C(C[n+]1cccc(/C=N/O)c1)NC(=O)Nc1ccccc1 | x | x | x | n | x | x
CCOC(=O)c1cc(-c2ccc(OC)cc2)nn1-c1ccccc1C(=O)O | n | n | n | n | 34 | n
